Compound activity: PubChem, The Scripps Research Institute Molecular Screening Center
CHO-K1 Ca PAM = nonselective calcium activators in parental CHO-K1 cells, primary screen, counter-screen for M1 PAM project, cell-based, Fluo-8 calcium fluorescence, full deck, 1536-well; ATP EC20; 0% at ATP EC20, 100% at ATP max; activation, % at 3 µM; 360,000 compounds, 0.02% hits;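 active = activation above the run cutoff, the mean activation of all test compounds plus 3 SD, cut at about 40% in these data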;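 also: peak over basal fluorescence ratio in a 140 s read after ATP addition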
zfTRPN1 agonist = zebrafish TRPN1 channel agonists, primary screen, cell-based, HEK293, calcium fluorescence; activation, % at 3 µM; 220,000 compounds, 0.18% hits; HEK293 zebrafish TRPN1-YFP, Fluo-8 calcium fluorescence; 100% = response to 87 µM carbachol; transient receptor potential cation channel N1 (TRPN1/NompC), Danio rerio;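 active = activation above its plate's cutoff, the mean activation of test wells on that plate plus 3 SD, cut at about 19% in these data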;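 also: 0% = DMSO alone and 100% = 87 µM carbachol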
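Assay system: Zebrafish TRPN1-YFP in HEK293 cells | Incubation: Dye loading 1 h at 37 °C, then 30 min room temperature | Measured by: Kinetic Fluo-8 fluorescence, ex 470-495, em 515-575 nm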
CHO-K1 Ca ag = counter-screen for M1 agonists: effect in parental CHO-K1 cells; Fluo-8 calcium fluorescence; scaled to maximal ATP response, vehicle zero; activation, % at 3 µM; 360,000 compounds, 0.48% hits; in the data active = activation above about 15%;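 also: untransfected CHO-K1 host cells lacking M1 receptor as counterscreen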
CHO-K1 Ca antag = nonselective inhibitor or artifact in parental CHO-K1 cells. 360,000 compounds, 0.6% hits. ATP-induced calcium, Fluo-8 fluorescence. AID 602250. inhibition, % at 3 µM;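 active = inhibition above a per-plate cutoff, the plate's mean sample inhibition plus 3 SD, cut at about 24% in these data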;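 also: 0% = DMSO plus EC80 ATP and 100% = DMSO alone without ATP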
TRPML3 ag = human TRPML3 channel agonists, primary screen, cell-based, HEK293 TRPML3-YFP, Fluo-8 calcium fluorescence, 3 µM. 220,000 compounds, 0.29% hits. AID 1448, 2008. activation, % at 3 µM. 100% = the carbachol control signal;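 active = activation above its plate's cutoff, the mean activation of the plate's test wells plus 3 SD, cut at about 12% in these data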;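 also: 0% = DMSO only wells and 100% = carbachol wells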
Target sequence (Q8TDD5 whole entry, looked up): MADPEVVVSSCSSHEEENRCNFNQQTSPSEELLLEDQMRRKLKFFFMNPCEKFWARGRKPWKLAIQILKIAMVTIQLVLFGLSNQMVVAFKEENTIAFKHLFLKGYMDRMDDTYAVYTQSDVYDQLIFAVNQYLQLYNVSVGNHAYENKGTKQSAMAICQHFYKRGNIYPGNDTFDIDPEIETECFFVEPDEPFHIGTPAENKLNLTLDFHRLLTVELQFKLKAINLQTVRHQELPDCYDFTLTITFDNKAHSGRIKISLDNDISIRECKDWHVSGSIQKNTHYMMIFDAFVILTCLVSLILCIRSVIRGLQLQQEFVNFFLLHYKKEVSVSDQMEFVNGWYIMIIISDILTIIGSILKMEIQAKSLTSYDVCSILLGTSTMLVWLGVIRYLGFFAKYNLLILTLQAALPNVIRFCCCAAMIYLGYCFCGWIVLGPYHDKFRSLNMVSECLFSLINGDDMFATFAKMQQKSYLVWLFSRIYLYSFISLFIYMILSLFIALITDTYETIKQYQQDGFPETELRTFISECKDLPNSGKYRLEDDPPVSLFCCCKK
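Material: TRPML3-YFP stable HEK293 cells | Dosing: One concentration, 3 µM nominal, 0.3% DMSO | Timing: 125 s total fluorescence read per well | Technique: Fluo-8 calcium dye fluorescence, ex 470-495, em 515-575 nm | Measure: Percent activation from peak-to-basal fluorescence ratio, scaled between DMSO and carbachol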
* = called active by the depositor; x = no result shown. Hits are enriched below; roughly 1.2% of the tested compounds scored in any of these assays.

SMILES	CHO-K1 Ca PAM	zfTRPN1 agonist	CHO-K1 Ca ag	CHO-K1 Ca antag	TRPML3 ag
COCOc1cccc(CN2CCC2(C)C(=O)Nc2ccc3c(c2)OCO3)c1 (centres undefined)	30	x	2	-14	x
CC(Oc1ccc(Cl)cc1)c1ccnn1S(=O)(=O)c1ccc(Cl)cc1 (centres undefined)	4	-1	0	-5	0
CCOc1ccc(NS(=O)(=O)c2ccc(NC(=S)NC(=O)C(C)C)cc2)cc1	1	3	3	2	4
CC(C)C(=O)N1CCN(c2ccc(NC(=O)COc3ccccc3[N+](=O)[O-])cc2)CC1	-19	5	13	40*	4
COc1ccc(C(=O)Nc2nc(CC(=O)NCc3ccc(F)cc3)cs2)cc1	-13	x	20*	12	x
CCOC(=O)N1CCN(C(=O)c2c[nH]c3ccc(S(=O)(=O)N(C)c4ccccc4C)cc3c2=O)CC1	6	x	1	58*	x
CCOC(=O)CNC(=O)CNC(=O)c1nn(-c2ccc(OC)c(Cl)c2)c(=O)c2ccccc12	-9	1	2	26*	2
C=CCn1cccc(C(=O)Nc2ccc(OC)c(OC)c2)c1=O	1	1	16*	5	1
CN1CCN(c2ncnc3c2ncn3[C@H]2CN(Cc3ccc(Cl)cc3)C[C@@H](CO)O2)CC1	6	x	1	12	x
CCCCNS(=O)(=O)c1cccc(NC(=O)[C@@H]2O[C@H](CO)[C@@H](O)[C@H]2O)c1	0	x	0	-5	x
CCOC(=O)Nc1ccc2c(c1)Cc1cc([N+](=O)[O-])ccc1-2	-2	x	1	-14	x
CCN(CC)S(=O)(=O)c1cccc(NC(=O)COC(=O)c2ccc(Br)o2)c1	0	4	25*	6	0
COc1ccc(S(=O)(=O)N2CC3C4C=CC(C4)C3C2)cc1 (centres undefined)	12	1	1	-16	56*
NC(=O)C1(S(=O)(=O)c2ccccc2)CCCCC1	-1	0	1	5	1
O=C1Nc2ccccc2/C1=C/c1ccc([N+](=O)[O-])cc1	-13	x	2	0	x
O=C1NC(=O)C2(N1)C(=O)c1cccc3cccc2c13 (centres undefined)	1	x	100*	20	x
COc1ccc(-c2cc(C(F)(F)F)nc(SCC(=O)Nc3cc(C)on3)n2)cc1OC	-6	0	0	25*	1
COc1cc(CNCc2ccccn2)ccc1OCc1ccc(Cl)cc1Cl	3	-1	0	25*	0
CCN(CC)C(=O)c1ncn2c1C(=O)N(C)CC2	-8	x	0	27*	x
Cc1cccc(C)c1-n1nnnc1C1(C)CCC(=O)N1C1CC1 (centres undefined)	6	x	0	3	x
CC(=O)c1c(COC(=O)c2ccco2)nc2ccccc2[n+]1[O-]	16	x	4	-13	x
S=c1[nH]c2cc(Br)cnc2[nH]1	-12	1	1	26*	0
CC1(c2ccc3c(c2)OCCO3)NC(=O)N(CC(=O)Nc2ccccc2F)C1=O (centres undefined)	-19	x	1	30*	x
Cc1cc(NC(=O)c2ccc3sc([C@@H]4O[C@H](CO)[C@H](O)[C@H](O)[C@H]4O)nc3c2)n(C)n1	-12	x	0	10	x
O=C1CCCc2[nH]nc(-c3cccnc3)c21	-9	0	0	26*	1
SMILES	CHO-K1 Ca PAM	zfTRPN1 agonist	CHO-K1 Ca ag	CHO-K1 Ca antag	TRPML3 ag
CCCNC(=O)C1(C)CCCN(Cc2ccc(-c3ccccn3)cc2)C1 (centres undefined)	-13	x	0	9	x
CCNC(=O)C1(C)CCN(Cc2ccc(C#N)cc2)C1 (centres undefined)	0	x	0	3	x
O=C1[C@@H]2[C@@H](CN3CN(c4ccccc4)N=C(c4ccccc4)[C@@]23c2ccccc2)C(=O)N1c1ccccc1	42*	x	1	-30	x
COc1ccc(Nc2nc(N)nc(CSC(=S)N3CCCCC3C)n2)cc1 (centres undefined)	3	-2	22*	7	0
Cc1cc(Nc2ccc(Cl)cc2)nc(-c2ccccc2O)n1	16	x	1	-7	x
CC(=O)N1C[C@@H](CO)[C@@H](N(C)C(=O)C2CCCCC2)C[C@H]1c1ccccc1	16	x	0	5	x
O=NN(Cc1cccnc1)C(=O)NC1CCCCC1	12	x	1	1	x
COc1ccc(C(C)(O)c2nc(-c3ccncc3)cs2)cc1 (centres undefined)	-8	x	5	1	x
CCC(=O)Nc1ccc2c(c1)nc1n2CCSC1	-7	2	0	24*	0
O=C(Nc1ccc(Cc2ccncc2)cc1)C1CCC(N2C(=O)C3C4C=CC(C4)C3C2=O)CC1 (centres undefined)	-1	4	18*	2	2
COc1ccc(OC)c(C(=O)N2CCC(C(=O)c3ccc(F)cc3)CC2)c1	-7	0	1	24*	1
COc1cccc(CNC(=O)[C@@H]2CCCN2C(=O)[C@H]2CCCCN2C(=O)c2cccs2)c1	22	x	3	-20	x
Cc1nc(-c2ccc(O)c(O)c2)cs1	-9	-1	0	26*	1
CC(=O)Nc1cc(-c2cccc(NS(C)(=O)=O)c2)cn2c(-c3ccc(F)c(Cl)c3)cnc12	16	x	7	-6	x
CC(Nc1ncnc2sccc12)c1ccccc1 (centres undefined)	6	x	16*	23	x
CC(=O)Nc1ccc(NC(=O)c2nc(S(=O)(=O)Cc3cccc(C)c3)ncc2Cl)cc1	-30	x	0	11	x
O=C(Cc1coc2ccc3ccccc3c12)NCc1ccccc1	17	-2	0	-3	0
C/C(=N/NC(=O)CNc1ccc(C)cc1)c1ccc(Br)s1	3	1	21*	2	0
Cc1cc(Nc2cccc(Cl)c2)nc(-c2ccccc2O)n1	9	x	6	43*	x
Cc1cccc(NC(=O)CCS(=O)(=O)c2ccc3nc(C)sc3c2)c1	32	x	0	-13	x
O=C(CSc1nnc(-c2cccnc2)n1-c1ccccc1)NCc1ccc2c(c1)OCO2	-10	0	0	24*	0
